Experimental data gathered from unrelated publications.
Read-out: cell growth or viability

C=CC(=O)Nc1cccc(Nc2nc(Nc3ccc(OCCOC)cc3)ncc2F)c1  GI50 (U2932; 48 h): 4300 nM
COc1cc(-c2ccc(-c3ccc(C(=N)N)nc3)s2)cc(OC)c1OC  GI50 (TK-10): 3190 nM
COc1ccc(-c2nc(NN=C3C(=O)Nc4ccc(Cl)cc43)c3ccccc3n2)cc1OC  inhibition (HT-29; 30 µM): 5.3%
Cc1cc(C)n(C(=S)[S][Au][PH](CCCCCC[PH]([Au][S]C(=S)n2nc(C)cc2C)(c2ccccc2)c2ccccc2)(c2ccccc2)c2ccccc2)n1  GI50 (TK-10): 1210 nM
COc1cc(NCC(=O)Nn2c(C)nc3ccc(Cl)cc3c2=O)cc(OC)c1OC  viability (LoVo; LDH; 200 µg/mL, 24 h): 59.5%
COc1ccc2c(c1)C(=NNc1ncnc3cc(OC)c(OC)cc13)C(=O)N2  inhibition (HT-29; 10 µM): 20.9%
CCc1ccc(/C=N/n2c(C)nc3ccc(C)cc3c2=O)s1  viability (LoVo; LDH; 200 µg/mL, 24 h): 89.5%
COc1ccc(-c2nc(NN=C3C(=O)Nc4ccc(Br)cc43)c3ccccc3n2)cc1OC  inhibition (HT-29; 10 µM): 70.8%
C/C=C/C[C@H](C)[C@@H](OC)[C@@H](C)[C@H](O)C[C@H]1OC(=O)C=C[C@H]1CC  GI50 (A2780; MTT; 48 h): 41 nM
Cc1c(NC(=O)c2ccc(C(C)(C)C)cc2)cccc1-c1cn(C)c(=O)c(Nc2ccc(C(=O)N3CCOCC3)cc2)n1  GI50 (U2932; 48 h): > 10000 nM
Cc1nc2ccc(Br)cc2c(=O)n1/N=C/c1ccc(C(=O)O)cc1  viability (LoVo; LDH; 200 µg/mL, 24 h): 61.9%
CCC1=C[C@@H]2CN(C1)Cc1c([nH]c3ccccc13)[C@@](C(=O)OC)(c1cc3c(cc1OC)N(C)[C@H]1[C@@](O)(C(=O)OC)[C@H](OC(C)=O)[C@]4(CC)C=CCN5CC[C@]31[C@@H]54)C2  IC80 (LLC-PK1; 72 h): 11 nM
COc1cccc(Oc2ccccc2NC(=O)CNC(=O)c2cccc3ccccc23)c1  GI50 (TK-10; SRB; 48 h): 1580 nM
COc1ccc(-c2ccc(-c3ccc(C(=N)N)nc3)s2)cc1  GI50 (TK-10): 1890 nM
